Reference: ChEMBL document CHEMBL1141572, “N-substituted 3-acetyltetramic acid derivatives as antibacterial agents” (J Med Chem, 2008)
Values after ≈ are worked out from the molar mass of the structure shown. Active and inactive are the calls of the source. The rule behind the calls is not given here.

How the values were obtained:
[1] = tested on: Mycobacterium tuberculosis; experiment: Antimycobacterial activity against Mycobacterium tuberculosis H37Rv after 7 days by micro-broth dilution method; type: functional; conditions: for MIC: 168 h
Bacillus anthracis = experiment: Antibacterial activity against Bacillus anthracis Sterne 34F2 by micro-broth dilution method; type: functional
Bacillus subtilis = experiment: Antibacterial activity against Bacillus subtilis ATCC 23857 by microbroth dilution method; type: functional
Enterococcus faecalis = experiment: Antibacterial activity against Enterococcus faecalis ATCC 33186 by microbroth dilution method; type: functional
Staphylococcus aureus [2] = experiment: Antibacterial activity against methicillin-resistant Staphylococcus aureus ATCC 33591 by micro-broth dilution method; type: functional
Staphylococcus aureus [3] = experiment: Antibacterial activity against methicillin-sensitive Staphylococcus aureus 8325 ATCC 35556 by micro-broth dilution method; type: functional
Cutibacterium acnes = experiment: Antibacterial activity against Propionibacterium acnes ATCC 6919 by micro-broth dilution method; type: functional
Streptococcus pyogenes = experiment: Antibacterial activity against Streptococcus pyogenes ATCC 700294 by micro-broth dilution method; type: functional
Streptococcus pneumoniae = experiment: Antibacterial activity against Streptococcus pneumoniae DAW30 by micro-broth dilution method; type: functional
Escherichia coli = experiment: Antibacterial activity against Escherichia coli by micro-broth dilution method; type: functional
Pseudomonas aeruginosa = experiment: Antibacterial activity against Pseudomonas aeruginosa by micro-broth dilution method; type: functional
Vero = experiment: Cytotoxicity against african green monkey Vero cells after 72 hrs by MTT proliferation assay; type: cell-based; conditions: Chlorocebus sabaeus
Procedure, shortened: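 IC50 is taken as the concentration that lowers Vero kidney cell viability by 50%.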

[4] = Selectivity index, ratio of IC50 for african green monkey Vero cells to MIC for methicillin- sensitive Staphylococcus aureus 8325 ATCC 35556; type: functional
Procedure, shortened: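 Selectivity index is calculated as the Vero cell cytotoxic IC50 divided by the MIC against the wild-type, drug-sensitive, methicillin-sensitive S. aureus 8325 (ATCC 35556).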

Row | Structure (SMILES) | Activity [1] | Activity (Bacillus anthracis) | Activity (Bacillus subtilis) | Activity (Enterococcus faecalis) | Activity (Staphylococcus aureus [2]) | Activity (Staphylococcus aureus [3]) | Activity (Cutibacterium acnes) | MIC (Escherichia coli) [µg/mL] | MIC (Pseudomonas aeruginosa) [µg/mL] | MIC [1] [µg/mL] | MIC (Bacillus anthracis) [µg/mL] | MIC (Bacillus subtilis) [µg/mL] | MIC (Enterococcus faecalis) [µg/mL] | MIC (Staphylococcus aureus [2]) [µg/mL] | MIC (Staphylococcus aureus [3]) [µg/mL] | MIC (Cutibacterium acnes) [µg/mL] | MIC (Streptococcus pyogenes) [µg/mL] | MIC (Streptococcus pneumoniae) [µg/mL] | IC50 (Vero) [µg/mL] | Ratio [4] | also measured
1 | CC(C)C[C@H]1C(O)=C(C#N)C(=O)N1Cc1ccc(F)cc1 | inactive | inactive | inactive | inactive | inactive | inactive | inactive | > 200 | > 200 | – | – | – | – | – | – | – | – | – | – | – | Activity (Streptococcus pyogenes): inactive; Activity (Streptococcus pneumoniae): inactive
2 | C/C(O)=C1\C(=O)[C@@H](CC(C)C)N(Cc2ccc(F)cc2)C1=O | – | – | – | – | – | – | – | > 200 | > 200 | 100 (≈ 327 µM) | 12.5 (≈ 40.9 µM) | 12.5 (≈ 40.9 µM) | 50 (≈ 164 µM) | 12.5 (≈ 40.9 µM) | 12.5 (≈ 40.9 µM) | 12.5 (≈ 40.9 µM) | 100 (≈ 327 µM) | 25 (≈ 81.9 µM) | 35.3 (≈ 116 µM) | 2.8 | –
3 | CCCCCCCCCCN1C(=O)C(C#N)=C(O)[C@@H]1CC(C)C | – | – | – | – | – | – | – | > 200 | > 200 | 3.12 (≈ 9.74 µM) | – | – | – | – | – | – | – | – | – | – | –
4 | CCCCCCCCCCN1C(=O)/C(=C(/C)O)C(=O)[C@H]1CC(C)C | – | – | – | – | – | – | – | > 200 | > 200 | 25 (≈ 74.1 µM) | 0.8 (≈ 2.37 µM) | 0.8 (≈ 2.37 µM) | 1.6 (≈ 4.74 µM) | 0.8 (≈ 2.37 µM) | 0.4 (≈ 1.19 µM) | 0.8 (≈ 2.37 µM) | 50 (≈ 148 µM) | 6.25 (≈ 18.5 µM) | 6.3 (≈ 18.7 µM) | 15.8 | –
5 | CCCCCCCCCCN1C(=O)/C(=C(/C)O)C(=O)[C@@H]1C(C)C | – | – | – | – | – | – | – | > 200 | > 200 | 12.5 (≈ 38.6 µM) | 0.8 (≈ 2.47 µM) | 0.4 (≈ 1.24 µM) | 0.8 (≈ 2.47 µM) | 0.8 (≈ 2.47 µM) | 0.8 (≈ 2.47 µM) | 0.4 (≈ 1.24 µM) | 25 (≈ 77.3 µM) | 6.25 (≈ 19.3 µM) | 7 (≈ 21.6 µM) | 8.8 | –
6 | COc1cccc(CN2C(=O)/C(=C(/C)O)C(=O)[C@@H]2CC(C)C)c1 | – | – | – | – | – | – | – | > 200 | > 200 | 100 (≈ 315 µM) | 25 (≈ 78.8 µM) | 25 (≈ 78.8 µM) | 100 (≈ 315 µM) | 25 (≈ 78.8 µM) | 12.5 (≈ 39.4 µM) | 12.5 (≈ 39.4 µM) | 200 (≈ 630 µM) | 50 (≈ 158 µM) | 40 (≈ 126 µM) | 3.2 | –
7 | CCCCCCCCCCN1C(=O)/C(=C(/C)O)C(=O)[C@@H]1Cc1ccccc1 | – | – | – | – | – | – | – | > 200 | > 200 | 50 (≈ 135 µM) | 0.2 (≈ 0.538 µM) | 0.4 (≈ 1.08 µM) | 0.8 (≈ 2.15 µM) | 0.8 (≈ 2.15 µM) | 0.2 (≈ 0.538 µM) | 0.4 (≈ 1.08 µM) | 50 (≈ 135 µM) | 12.5 (≈ 33.6 µM) | 21.1 (≈ 56.8 µM) | 105.5 | –
8 | N#CC1=C(O)[C@H](Cc2ccccc2)N(Cc2ccccc2)C1=O | inactive | inactive | inactive | inactive | inactive | inactive | inactive | > 200 | > 200 | – | – | – | – | – | – | – | – | – | – | – | Activity (Streptococcus pyogenes): inactive; Activity (Streptococcus pneumoniae): inactive
9 | CC(C)=CCCC(C)CCN1C(=O)/C(=C(/C)O)C(=O)[C@@H]1CC(C)C (some centres not stated) | – | – | – | – | – | – | – | > 200 | > 200 | 200 (≈ 596 µM) | 0.4 (≈ 1.19 µM) | 0.8 (≈ 2.38 µM) | 0.8 (≈ 2.38 µM) | 0.8 (≈ 2.38 µM) | 0.4 (≈ 1.19 µM) | 0.4 (≈ 1.19 µM) | 25 (≈ 74.5 µM) | 3.25 (≈ 9.69 µM) | 7.3 (≈ 21.8 µM) | 18.3 | –
10 | C/C(O)=C1\C(=O)[C@H](CC(C)C)N(Cc2ccc(-c3ccccc3)cc2)C1=O | – | – | – | – | – | – | – | > 200 | > 200 | 50 (≈ 138 µM) | 0.4 (≈ 1.1 µM) | 0.4 (≈ 1.1 µM) | 0.8 (≈ 2.2 µM) | 0.8 (≈ 2.2 µM) | 0.2 (≈ 0.55 µM) | 0.2 (≈ 0.55 µM) | 25 (≈ 68.8 µM) | 12.5 (≈ 34.4 µM) | 19.7 (≈ 54.2 µM) | 98.5 | –
11 | CCCCCCCCCCN1C(=O)/C(=C(/C)O)C(=O)[C@@H]1CC(C)C | – | – | – | – | – | – | – | > 200 | > 200 | 12.5 (≈ 37 µM) | 0.8 (≈ 2.37 µM) | 0.8 (≈ 2.37 µM) | 1.6 (≈ 4.74 µM) | 0.8 (≈ 2.37 µM) | 0.4 (≈ 1.19 µM) | 0.8 (≈ 2.37 µM) | 50 (≈ 148 µM) | 6.25 (≈ 18.5 µM) | 14.7 (≈ 43.6 µM) | 36.8 | –
12 | C/C(O)=C1\C(=O)[C@@H](Cc2ccccc2)N(Cc2ccccc2)C1=O | – | – | – | – | – | – | – | > 200 | > 200 | > 200 | 25 (≈ 77.8 µM) | 25 (≈ 77.8 µM) | 100 (≈ 311 µM) | 25 (≈ 77.8 µM) | 25 (≈ 77.8 µM) | 25 (≈ 77.8 µM) | 200 (≈ 622 µM) | 50 (≈ 156 µM) | 80.6 (≈ 251 µM) | 3.2 | –
13 | CCC(C)[C@H]1C(O)=C(C#N)C(=O)N1Cc1ccccc1 (some centres not stated) | inactive | inactive | inactive | inactive | inactive | inactive | inactive | > 200 | > 200 | – | – | – | – | – | – | – | – | – | – | – | Activity (Streptococcus pyogenes): inactive; Activity (Streptococcus pneumoniae): inactive
14 | N#CC1=C(O)[C@@H](Cc2ccccc2)N(Cc2ccccc2)C1=O | inactive | inactive | inactive | inactive | inactive | inactive | inactive | > 200 | > 200 | – | – | – | – | – | – | – | – | – | – | – | Activity (Streptococcus pyogenes): inactive; Activity (Streptococcus pneumoniae): inactive
15 | CC(C)C[C@@H]1C(O)=C(C#N)C(=O)N1Cc1ccc(F)cc1 | inactive | inactive | inactive | inactive | inactive | inactive | inactive | > 200 | > 200 | – | – | – | – | – | – | – | – | – | – | – | Activity (Streptococcus pyogenes): inactive; Activity (Streptococcus pneumoniae): inactive
16 | COc1cccc(CN2C(=O)C(C#N)=C(O)[C@@H]2CC(C)C)c1 | inactive | inactive | inactive | inactive | inactive | inactive | inactive | > 200 | > 200 | – | – | – | – | – | – | – | – | – | – | – | Activity (Streptococcus pyogenes): inactive; Activity (Streptococcus pneumoniae): inactive
17 | CCN1C(=O)/C(=C(/C)O)C(=O)[C@@H]1Cc1ccccc1 | – | – | – | – | – | – | – | > 200 | > 200 | > 200 | 50 (≈ 193 µM) | > 200 | > 200 | > 200 | 200 (≈ 771 µM) | 100 (≈ 386 µM) | > 200 | > 200 | – | – | –
